# Results published in ChEMBL document CHEMBL4052812, “Imidazo[1,2-α]pyridines possess adenosine A1 receptor affinity for the potential treatment of cognition in neurological disorders” (Bioorg Med Chem Lett, 2017).
# Key:
# [1] = target: T1, Adenosine receptor A1 (Rattus norvegicus) (UniProt P25099); assay: (§1) Displacement of [3H]-DPCPX from A1 receptor in rat whole brain membrane; assay type: cell membranes; design: concentration or dose not given beside the values; conditions: concentration not given here
# T1 sequence (whole entry): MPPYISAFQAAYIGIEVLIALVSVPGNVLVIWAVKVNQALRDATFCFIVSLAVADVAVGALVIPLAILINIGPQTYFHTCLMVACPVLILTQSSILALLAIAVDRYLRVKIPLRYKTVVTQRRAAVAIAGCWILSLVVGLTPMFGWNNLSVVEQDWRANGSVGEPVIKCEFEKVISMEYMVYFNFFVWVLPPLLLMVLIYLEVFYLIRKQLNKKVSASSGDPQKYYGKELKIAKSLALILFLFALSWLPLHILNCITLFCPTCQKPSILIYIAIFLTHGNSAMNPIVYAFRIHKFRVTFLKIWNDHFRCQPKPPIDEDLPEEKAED
# Procedure, shortened: (§2)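 Competition binding against [3H]DPCPX (Kd 0.36 nM) on rat whole brain membranes. Nonspecific binding set with 100 µM CPA. Eight test concentrations from 0 to 100 µM. IC50 from a sigmoidal fit of specific binding against log concentration, converted to Ki. Run in triplicate, mean ± SEM. Where no full curve was obtained, percent displacement of radioligand at 100 µM is given.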
# Adenosine receptor A1 [2] = target: T2, Adenosine receptor A1 (Rattus norvegicus, UniProt P25099); assay: as §1; assay type: cell membranes; procedure, shortened: as §2
# T2 sequence (P25099 whole entry): T1 sequence (whole entry)
# [3] = target: Adenosine receptor A2a (Rattus norvegicus) (UniProt P30543); assay: (§3) Displacement of [3H]-NECA from A2A receptor in rat striatal membrane in presence of A1 receptor agonist N6-cyclopentyladenosine; assay type: cell membranes; design: concentration or dose not given beside the values; conditions: Striatum, concentration not given here
# Adenosine receptor A2a (Rattus norvegicus), sequence (P30543 whole entry): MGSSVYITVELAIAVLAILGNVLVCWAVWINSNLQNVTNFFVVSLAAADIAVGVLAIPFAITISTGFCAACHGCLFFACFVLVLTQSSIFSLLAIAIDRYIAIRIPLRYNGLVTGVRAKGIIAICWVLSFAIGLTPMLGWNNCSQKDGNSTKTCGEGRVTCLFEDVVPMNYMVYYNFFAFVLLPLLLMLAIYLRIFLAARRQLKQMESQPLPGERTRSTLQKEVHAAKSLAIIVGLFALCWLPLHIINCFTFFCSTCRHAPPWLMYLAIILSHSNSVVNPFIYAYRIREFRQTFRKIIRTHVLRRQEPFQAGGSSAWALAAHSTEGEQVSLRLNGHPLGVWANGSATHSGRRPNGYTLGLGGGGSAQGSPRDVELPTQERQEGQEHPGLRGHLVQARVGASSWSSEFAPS
# Procedure, shortened: (§4)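 Competition binding against [3H]NECA (Kd 15.3 nM) on rat striatal membranes, with the A1 agonist CPA present to suppress A1 binding. Nonspecific binding set with 100 µM CPA. Eight concentrations from 0 to 100 µM. Ki from the IC50 of a sigmoidal fit, in triplicate, mean ± SEM. Otherwise percent displacement at 100 µM.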
# Adenosine receptor A2a = Adenosine receptor A2a (Rattus norvegicus, UniProt P30543); assay: as §3; assay type: cell membranes, Striatum; procedure, shortened: as §4
# Adenosine receptor A2a, sequence (P30543 whole entry): as above
# [4] = Displacement of [3H]CGS21680 from A2A receptor in bovine striatal membrane; assay type: cell membranes, Bos taurus, Striatum
# Adenosine receptor A1 [5] = target: T2, Adenosine receptor A1; assay: Displacement of [3H]-DPCPX from A1 receptor in rat whole brain membrane assessed as effect on GTP shift in presence of 100 uM GTP; assay type: cell membranes
# Procedure, shortened: (§5)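 GTP shift test on rat whole brain membranes. [3H]DPCPX binding is run without GTP and with 100 µM GTP added. Ki is taken from a sigmoidal competition curve in each condition, in triplicate. The shift is Ki with GTP divided by Ki without GTP.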
# [6] = target: T1, Adenosine receptor A1 (Rattus norvegicus); assay: Ratio of Ki for adenosine receptor A1 in rat brain membrane in presence of GTP to Ki for adenosine receptor A1 in rat brain membrane in absence of GTP; assay type: cell membranes; procedure, shortened: as §5
# [7] = target: T3, Adenosine receptor A1 (Homo sapiens) (UniProt P30542); assay: Displacement of [3H]-DPCPX from recombinant human A1 receptor expressed in CHOK1 cells at 100 uM measured after 30 mins by liquid scintillation counting method relative to control; assay type: cell-based
# T3 sequence (whole entry): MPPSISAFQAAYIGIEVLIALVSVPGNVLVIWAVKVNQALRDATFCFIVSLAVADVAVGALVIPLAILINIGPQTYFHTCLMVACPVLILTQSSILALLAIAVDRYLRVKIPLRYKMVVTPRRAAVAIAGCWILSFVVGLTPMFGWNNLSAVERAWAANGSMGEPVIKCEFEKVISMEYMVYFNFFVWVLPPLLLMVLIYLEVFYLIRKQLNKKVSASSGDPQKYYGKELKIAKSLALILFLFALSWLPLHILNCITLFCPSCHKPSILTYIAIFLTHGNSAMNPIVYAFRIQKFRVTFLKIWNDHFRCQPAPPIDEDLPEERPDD
smiles,measurement,setting,value
Fc1ccc(-c2nc3ccccn3c2NC2CCCCC2)cc1,inhibition,[1],63%
same,Ki,Adenosine receptor A1 [2],> 100 µM
same,inhibition,[3],90%
same,Ki,Adenosine receptor A2a,> 100 µM
O=C(Nc1nc(-c2ccccc2)nc2nc(-c3ccccc3)cn12)C1CCCC1,Ki,[4],2.5 µM
O=[N+]([O-])c1ccc(-c2nc3ccccn3c2NC2CCCCC2)cc1,inhibition,[1],99%
same,Ki,Adenosine receptor A1 [2],> 100 µM
same,inhibition,[3],69%
same,Ki,Adenosine receptor A2a,> 100 µM
Oc1ccc(-c2cn3ccccc3n2)cc1,inhibition,[1],47%
same,Ki,Adenosine receptor A1 [2],> 100 µM
same,inhibition,[3],85%
same,Ki,Adenosine receptor A2a,> 100 µM
CC(=O)CNc1nc(-c2ccccc2)nc2nc(C)cn12,Ki,[4],> 10 µM
c1ccc(-c2nc3ccccn3c2NC2CCCCC2)cc1,inhibition,[1],57%
same,Ki,Adenosine receptor A1 [2],> 100 µM
same,inhibition,[3],77%
same,Ki,Adenosine receptor A2a,> 100 µM
COc1ccc(-c2cn3ccccc3n2)cc1,inhibition,[1],76%
same,Ki,Adenosine receptor A1 [2],> 100 µM
same,inhibition,[3],61%
same,Ki,Adenosine receptor A2a,> 100 µM
FC(F)(F)c1ccc(-c2nc3ccccn3c2NC2CCCCC2)cc1,inhibition,[1],76%
same,Ki,Adenosine receptor A1 [2],> 100 µM
same,inhibition,[3],74%
same,Ki,Adenosine receptor A2a,> 100 µM
c1ccn2ccnc2c1,inhibition,[1],100%
same,Ki,Adenosine receptor A1 [2],> 100 µM
same,inhibition,[3],75%
same,Ki,Adenosine receptor A2a,> 100 µM
CC(=O)Nc1nc(-c2ccccc2)nc2nc(C)cn12,Ki,[4],> 10 µM
Oc1ccc(-c2nc3ccccn3c2NC2CCCCC2)cc1,Ki,Adenosine receptor A1 [2],5.53 µM
same,inhibition,[3],27%
same,Ki,Adenosine receptor A2a,> 100 µM
Cc1ccc(-c2nc3ccccn3c2NC2CCCCC2)cc1,Ki,Adenosine receptor A1 [5],2 µM
same,Ki,Adenosine receptor A1 [2],2.06 µM
same,inhibition,[3],83%
same,Ki,Adenosine receptor A2a,> 100 µM
same,Ratio Ki,[6],0.97
c1ccc(CNc2c(-c3ccccc3)nc3ccccn23)cc1,inhibition,[7],89%
Clc1ccc(-c2nc3ccccn3c2NC2CCCCC2)cc1,inhibition,[1],61%
same,Ki,Adenosine receptor A1 [2],> 100 µM
same,inhibition,[3],64%
same,Ki,Adenosine receptor A2a,> 100 µM
Brc1ccc(-c2nc3ccccn3c2NC2CCCCC2)cc1,Ki,Adenosine receptor A1 [2],3.9 µM
same,inhibition,[3],54%
same,Ki,Adenosine receptor A2a,> 100 µM
COc1ccc(-c2nc3ccccn3c2NC2CCCCC2)cc1,Ki,Adenosine receptor A1 [2],7.61 µM
same,inhibition,[3],55%
same,Ki,Adenosine receptor A2a,> 100 µM
Nc1c(-c2ccccc2)nc2ccccn12,inhibition,[1],52%
same,Ki,Adenosine receptor A1 [2],> 100 µM
same,inhibition,[3],86%
same,Ki,Adenosine receptor A2a,> 100 µM
Brc1ccc(-c2cn3ccccc3n2)cc1,inhibition,[1],86%
same,Ki,Adenosine receptor A1 [2],> 100 µM
same,inhibition,[3],87%
same,Ki,Adenosine receptor A2a,> 100 µM
c1ccc(-c2cn3ccccc3n2)cc1,inhibition,[1],49%
same,Ki,Adenosine receptor A1 [2],> 100 µM
same,inhibition,[3],52%
same,Ki,Adenosine receptor A2a,> 100 µM
